Reference: PubChem BioAssay AID504499 (Broad Institute, 2011)
Calls of active or inactive are those of the source.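 Rule for the calls: active = compounds whose fitted half-maximal growth inhibition potency lies within ten times the top tested dose; inconclusive = flat inhibition of 30 to 70 percent, or poor fit; inactive = the rest.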

Tested on: not listed separately
Experiment: growth inhibition of C. albicans alone, dose response, counter-screen for antifungal drug resistance project, CaCi-2, no fluconazole, powder samples, set 9 (AID 504499)
Details: C. albicans CaCi-2 growth without fluconazole, Alamar Blue, 48 h; at 26 µM (top of the series)
Method in brief: (§1)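 system = C. albicans CaCi-2 | amount = inoculum at 0.00015 A600 | medium = RPMI synthetic defined growth medium without fluconazole | schedule = Yeast–compound growth 48 h, 37 °C, then Alamar Blue 2 h | benchmarks = geldanamycin positive control | signal = Alamar Blue fluorescence, 544/590 nm | evaluation = relative yeast growth derived from Alamar Blue fluorescence signal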

| Compound | growth change, negative = inhibition |
| --- | --- |
| COC(=O)Cn1nc(-c2cscn2)c2ccccc21 | -11.4% (inactive) |
| O=C(Cn1c2ccccc2c2nc3n(c(=O)c21)CCS3)N1CCCC1 | -33.3% (inactive) |
| COC(=O)Cn1nc(-c2cccnc2)c2ccccc21 | 1.88% (inactive) |
| COC(=O)n1nc(-c2ccccc2)c2ccccc21 | -9.34% (inactive) |
| O=C(O)Cn1c2ccc(F)cc2c2nc3n(c(=O)c21)CCS3 | -15.5% (inactive) |
| CC1(O)CN(C(=O)Cn2c3ccccc3c3nc4n(c(=O)c32)CCS4)C1 | 5.26% (inactive) |
| CN1CCN(C(=O)Cn2c3ccccc3c3nc4n(c(=O)c32)CCS4)CC1 | 2.02% (inactive) |
| COC(=O)Cn1nc(C(C)(C)C)c2ccccc21 | 6.09% (inactive) |
| CC1CCN(CCn2c3ccccc3c3nc4n(c(=O)c32)CCS4)CC1 | 2.22% (inactive) |
| COC(=O)Cn1nc(-c2cnco2)c2ccccc21 | 22% (inactive) |
| O=C(Cn1c2ccccc2c2nc3n(c(=O)c21)CCS3)N1CCC(F)(F)CC1 | 5.44% (inactive) |
| COC(=O)Cn1nc(C2CC2)c2ccccc21 | 4% (inactive) |
| COC(=O)Cn1nc(-c2cccc(F)c2)c2ccccc21 | -24.6% (inactive) |
| CCc1nn(CC(=O)OC)c2ccccc12 | -15.4% (inactive) |
| COC(=O)Cn1nc(-c2ccccc2)c2cccnc21 | -7.57% (inactive) |
| c1ccc(-c2nn(Cc3nnco3)c3ccccc23)cc1 | 18.3% (inactive) |
| COC(=O)Cn1nc(C2CCCCC2)c2ccccc21 | -13.2% (inactive) |
| O=C(Cn1c2ccccc2c2nc3n(c(=O)c21)CCS3)N1CC=CC1 | 6.32% (inactive) |
| O=C(Cn1c2ccc(F)cc2c2nc3n(c(=O)c21)CCS3)N1CCC(F)(F)CC1 | -9.87% (inactive) |
| O=C(Cn1c2ccccc2c2nc3n(c(=O)c21)CCS3)N1CCCCC1 | -17.6% (inactive) |
| O=C(Cn1c2ccccc2c2nc3n(c(=O)c21)CCS3)N1CCC(F)(F)C1 | 5.06% (inactive) |
| O=C(Cn1c2ccc(F)cc2c2nc3n(c(=O)c21)CCS3)N1CCC(F)(F)C1 | -1.64% (inactive) |
| O=C(O)Cn1c2ccccc2c2nc3n(c(=O)c21)CCS3 | 31.2% (inactive) |
| COC(=O)Cn1nc(-c2cccc(C)c2)c2ccccc21 | -23.2% (inactive) |
| O=C(Cn1c2ccc(F)cc2c2nc3n(c(=O)c21)CCS3)N1CC=CC1 | 2.91% (inactive) |
| COC(=O)Cn1nc(-c2cccc(OC)c2)c2ccccc21 | -28.4% (inactive) |

Tested on: C. albicans CaCi-2 (fluconazole-resistant clinical isolate) growth without fluconazole, Alamar Blue, 48 h
Experiment: as above
Details: not given
Method in brief: as §1

| Compound | AC50 |
| --- | --- |
| COC(=O)Cn1c2ccc(F)cc2c2nc3n(c(=O)c21)CCS3 | 19.4 µM |
